Assay results: PubChem BioAssay
Values without a mark were called inactive. Results filed as inconclusive are left out. Active and inactive are the calls of the source.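 How the source made its calls, unless noted: active means viability increase at or above a cutoff of the median across tested compounds plus 3 SD (cut at about 8.5% in these data, passing the limit was not always enough); inconclusive means some gains above the cutoff, reason not given; inactive means the rest.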

Key:
[1] = OD615 S. cerevisiae growth inhibition, permissive medium, pilot counter-assay, permissive growth control for S. cerevisiae lifespan shortening project (AID 705;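 active means growth inhibition above 25% in both replicates, a cutoff set 3 SD above the mean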); conditions: OD615, 24 h, at 10 µM, active compounds read high
Summary of the method: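 assay system = Saccharomyces cerevisiae strain carrying genetically modified DeaD replicative-lifespan system | medium = SC raffinose/galactose permissive medium | dosing = 10 µM single dose, 0.25% DMSO | schedule = 24 h compound exposure at 30 °C after 4 h pre-growth | measured by = OD at 615 nm | read-out basis = growth inhibition from lowered OD615 after 24 h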

[2] = Restrictive medium S. cerevisiae growth inhibition, OD615, pilot screen of yeast lifespan reduction project, restrictive growth control (AID 706;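 active means growth inhibition above a set limit, 3 SD over mean compound inhibition, in both replicates, cut at about 43% in these data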;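 further: modified DeaD lifespan yeast strain shifted to restrictive glucose medium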); conditions: OD615, 48 h, at 10 µM, active compounds read high
Summary of the method: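 Buffer or medium: CSMM-D glucose medium. Material: genetically modified Saccharomyces cerevisiae, DeaD replicative lifespan assay strain. Times: 48 h compound exposure at 30 °C. Measured by: optical density at 615 nm.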

[3] = viability gain of MRP-1-high H69AR cells under doxorubicin, pilot screen, MRP-1 activator project, CellTiter-Glo, duplicate (AID 807); conditions: H69AR viability with doxorubicin, CellTiter-Glo luminescence; at 10 µM; active compounds read high;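 further: compound pretreatment 18-22 h then 72 h combined with doxorubicin; 0% = doxorubicin alone and 100% = vehicle without doxorubicin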
[4] = growth suppression of beta-catenin knockout HCT116, pilot screen, human colon tumor cells (AID 823;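 active means cell viability at or below a set limit in both duplicate runs, the limit being the all-compound median minus 4 SD, cut at about 23% in these data, passing the limit was not always enough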;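 further: 0% = wells killed by 20 µM Hyamine and 100% = untreated DMSO cell wells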); conditions: CellTiter-Glo, 60 h, at 10 µM, active compounds read low
[5] = growth suppression of PTEN-deleted HCT116, pilot screen, cell-based, HCT116 clonal line, CellTiter-Glo (AID 824;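 active means viability at or below 27.92% in each of two runs, the all-compound median minus 4 SD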;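 further: 0% = 20 µM Hyamine control and 100% = vehicle cell control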); conditions: 60 h, at 10 µM, active compounds read low
[6] = inhibitors of the yeast RAM network, pilot screen, dse1pr::URA3 reporter, 5-FOA selection (AID 869;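 active means inhibition over a set limit, the all-compound mean plus 3 SD, in both replicate runs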;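 further: 0% = DMSO wells with no growth and 100% = 10 µM 1-NA-PP1 with full growth; RAM network block rescues cells from 5-FOA so hits raise OD615 growth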); conditions: S. cerevisiae dse1pr::URA3 5-FOA growth, OD615, 2 d; at 10 µM; active compounds read high; strain carries analog-sensitive mutant Cbk1 kinase
[7] = RAM signaling pathway blockade in yeast – S. cerevisiae, Pdr1DBD-CYC8 efflux-inhibited sensitized strain, primary screen (AID 1298;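 active means RAM network inhibition above 8.4% in each of two replicates, 3 SD over the compound average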;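 further: 0% = DMSO untreated cells without growth and 100% = 10 µM 1-NA-PP1 full growth; higher means more yeast growth rescued from 5-FOA killing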); conditions: S. cerevisiae cbk1-as DSE1-URA3 strain, 5-FOA growth OD615, 2 d; at 50 µM; active compounds read high

| Compound | growth inhibition [1] [%] | growth inhibition [2] [%] | viability increase [3] [%] | viability [4] | viability [5] | inhibition [6] [%] | RAM network inhibition [7] [%] |
| --- | --- | --- | --- | --- | --- | --- | --- |
| COc1ccc(OC)c2sc(NC(=O)C(C)C)nc12 | -15.2 | -18 | -1.14 | 105% | 92% | 1.31 | 9.63 |
| Cc1c(C(=O)NCCN2CCOCC2)oc2ccc(S(=O)(=O)N3CCCCCC3)cc12 | -3.55 | -1.55 | -2.1 | 86.1% | 90.6% | 1.15 | -1.39 |
| CCCCNC(=O)CS(=O)Cc1nc(-c2ccc(C)cc2)oc1C (configuration not stated) | -7.66 | 0.83 | -2.08 | 87.4% | 88.5% | -0.365 | 2.19 |
| CC(=O)c1c(C)[nH]c(C(=O)N2c3ccccc3CC2C)c1C (configuration not stated) | -1.11 | 3.09 | -0.41 | 92.3% | 92.6% | 0.755 | 3.82 |
| Cc1ccc(-c2nn(C)c(=O)c3ccccc23)cc1S(=O)(=O)N1CCCC1 | -1.23 | -6.2 | -5.14 | 49.8% | 61% | 0.01 | 2.78 |
| CC1(C)CC(=O)C=C(NC2CC(C)(C)NC(C)(C)C2)C1 | -11.6 | -15.2 | -0.93 | 102% | 98.8% | 1.32 | 3.08 |
| Cc1sc2nc(SCC(=O)N3CCOCC3)[nH]c(=O)c2c1C | -1.58 | -1.96 | -1.93 | 105% | 92.2% | 1.8 | 2.17 |
| Cc1cccc(NC(=O)COc2ccc(Br)cc2C)n1 | -4.42 | 1.1 | 1.07 | 92.9% | 90.5% | 0.655 | 5.6 |
| COc1ccc(NC(=O)CSc2nnc(Cn3c(=O)sc4ccccc43)n2C)cc1 | -3.85 | 7.49 | -4.99 | 111% | 98.4% | 2.43 | 1.51 |
| CC1CC(C)(C)Nc2ccc(OC(=O)c3ccco3)cc21 (configuration not stated) | 7.66 | 5.69 | -7.85 | 1.57% (active) | 1.59% (active) | 0.51 | 3.36 |
| CCOc1ccc(N(CC(=O)NCc2ccccc2)S(=O)(=O)c2c(C)noc2C)cc1 | -21.6 | -21.6 | -0.68 | 101% | 95.1% | 4.04 | 3.95 |
| CC(C)CNC1=CC(=O)CC(c2ccco2)C1 (configuration not stated) | -13 | -15.9 | -1.92 | 91.5% | 93.8% | 1.17 | -0.73 |
| CC(C)c1ccc(N(CC(=O)O)S(=O)(=O)c2cccnc2)cc1 | -2 | 8.54 | -1.28 | 93.3% | 98.7% | -0.135 | -1.88 |
| O=C(NCc1ccc(F)cc1)c1cc2n(n1)C(C(F)(F)F)CC(C1CC1)N2 (configuration not stated) | -4.54 | -7.74 | -0.43 | 106% | 96% | 4.14 | 4.9 |
| CC(CCc1ccccc1)NC(=O)c1nnc(Cc2ccc(F)cc2)o1 (configuration not stated) | -3.78 | 7.46 | 0 | 95.2% | 95.2% | 0.95 | 1.1 |
| CCc1cc(C(=O)Cc2cnn(-c3ccccc3)c2)c(O)cc1O | -6.31 | -9.12 | -2.95 | 101% | 99.1% | 1.42 | 3.54 |
| Cc1ccc(C)c(C(=O)N(Cc2nc(-c3ccc(Cl)cc3)no2)C(C)C)c1 | -8.99 | -16.6 | -0.54 | 56.5% | 62.6% | 1.21 | 4.04 |
| COc1cc2c(cc1OC)C(C(=O)N1CCCC1)C(c1ccccc1F)N(C)C2=O (configuration not stated) | -23.3 | -16.3 | -1.68 | 91.3% | 97% | 0.27 | 3.55 |

| Compound | growth inhibition [1] [%] | growth inhibition [2] [%] | viability increase [3] [%] | viability [4] | viability [5] | inhibition [6] [%] | RAM network inhibition [7] [%] |
| --- | --- | --- | --- | --- | --- | --- | --- |
| Cn1c(NC(=O)c2ccc(C(C)(C)C)cc2)cc(=O)n(C)c1=O | -2.62 | -6.46 | -2.04 | 91.1% | 96.5% | 1.97 | 1.63 |
| O=C(OCCN1C(=O)c2ccccc2C1=O)c1cccs1 | -5.91 | -1.62 | -1.54 | 104% | 100% | 0.61 | 2.97 |
| Cc1ccc(N)c(C(O)(C(F)(F)F)C(F)(F)F)c1 | -4.98 | -2.67 | 2.71 | 105% | 99.6% | -0.695 | 2.27 |
| C=C(C)Cn1c(N2CCCC2)nc2c1c(=O)[nH]c(=O)n2C | -1.91 | -5.8 | -1.97 | 108% | 96.6% | 1.32 | 2.05 |
| COc1ccccc1NC(=O)c1ccc(S(=O)(=O)N(C)C)cc1 | 0.34 | 6.62 | -0.55 | 108% | 105% | 2.33 | -1.21 |
| COc1ccc(NC(=O)c2ccc3c(c2)n(C)c(=O)n3C)cc1 | -9.67 | -7.33 | -5.39 | 55.7% | 55.7% | 1.06 | 4.75 |
| COc1ccc(-c2nc(C#N)c(NCCN(C)C)o2)cc1 | -5.38 | -5.11 | -0.95 | 101% | 97.5% | 0.355 | 3.09 |
| Cn1c(=O)[nH]c(=O)c2c1nc(CN1CCN(c3cccc(Cl)c3)CC1)n2Cc1ccccc1Cl | -9.22 | -6.86 | -6.82 | 41.1% | 32.9% | 1.39 | 4.08 |
| CCOC(=O)c1sc(NC(=O)C2CC2)cc1C | -9.29 | -0.985 | 0.54 | 99.5% | 89.4% | 2.37 | 0.98 |
| COc1cccc(NC(=O)c2cccnc2)c1 | -5.19 | 7.85 | 1.59 | 100% | 87.2% | 0.55 | 3.7 |
| Cn1c(Cn2c(=O)sc3ccccc32)nnc1SCC(=O)Nc1ccc2c(c1)OCO2 | -1.55 | 7.6 | -5.8 | 105% | 99.6% | 2.34 | 3.46 |
| CCCN1CCN(CCCNC(=O)c2cc3c(=O)n(C)c4ccccc4c3n2C)CC1 | -5.02 | 0.66 | -7.07 | 64.1% | 65.3% | 0.68 | 1.89 |
| COc1ccc(NS(=O)(=O)c2ccc(OC)c(OC)c2)cc1OC | -7.13 | 4.59 | 0.52 | 92% | 90.7% | 0.335 | 0 |
| O=S(=O)(NCCCN1CCN(c2ccccc2F)CC1)c1cccc2cccnc12 | -1.96 | 6.3 | -2.92 | 77.9% | 77.4% | 0.97 | 5.43 |
| CCC(=O)N1CCc2cc(Br)cc(S(=O)(=O)NCCN3CCOCC3)c21 | -4.99 | -8.08 | 0.03 | 101% | 98.4% | 1.71 | 1.49 |
| O=S(=O)(NCCO)c1cccc2cccnc12 | -8.73 | -10.2 | -1.21 | 94% | 85.4% | 1.24 | -0.64 |
| O=C(CC(=O)N1CCN(c2ccccn2)CC1)Nc1ccc2nc3n(c(=O)c2c1)CCCCC3 | -3.13 | -3.46 | 0.08 | 101% | 100% | 0.87 | 2.7 |
| CCOC(=O)N1CCN(C(=O)C2CCCN(c3nc4ccc(OCC)cc4s3)C2)CC1 (configuration not stated) | -6.49 | -7.45 | -1.32 | 90.6% | 89.7% | 0.33 | 5.16 |
